Measurements of several laboratories.
Compare with care: the assays were run in different laboratories.
Target: Platelet-derived growth factor receptor beta (PDGFRB, Homo sapiens, UniProt P09619)

With `Cc1ccc(NC(=O)c2ccc(CN3CCS(=N)(=O)CC3)cc2)cc1Nc1nccc(-c2cccnc2)n1` the Kd was 19 nM (binding; competition with immobilised ligand).
With `COc1ccc2c(Oc3ccc4c(C(=O)Nc5ccccc5N)cccc4c3)ccnc2c1` the IC50 was 93 nM (enzyme activity; inhibitor).
`FC(F)(F)c1ccc(CNc2ccc(Cc3c[nH]c4ncc(Cl)cc34)cn2)cn1` gave an IC50 of 8 nM (enzyme activity; inhibitor).
`Cc1cnc(-c2ccc(-c3ccc(NC(=O)Nc4c(F)cc(F)cc4F)cc3F)c3c2C(=O)NC3)[nH]1` gave a Kd of 0.4 nM (binding; competition with immobilised ligand).
For `C=CC(=O)Nc1cccc(CN2C(=O)N(c3c(Cl)c(OC)cc(OC)c3Cl)Cc3cnc(NCCCCN(CC)CC)nc32)c1`, the Kd was 480 nM (binding; competition with immobilised ligand).
`Cc1ccc(NC(=O)c2ccc(C)c(C(F)(F)F)c2)cc1C#Cc1nn(C2CCC(O)CC2)c2ncnc(N)c12` (centres unmarked) gave an IC50 of > 10000 nM (enzyme activity; inhibitor; radiometric).
With `Cc1cc(Nc2cc3ncccc3c(N[C@@H]3C[C@H]4CC[C@@H](C3)N4CCC#N)n2)n[nH]1` the Kd was 68 nM (binding; competition with immobilised ligand).
`CCN1CCN(Cc2ccc(C(=O)Nc3ccc(C)c(Oc4ccc5c(c4)CC(=O)N5)c3)cc2C(F)(F)F)CC1` has an IC50 of > 10000 nM (enzyme activity; inhibitor).
